Experimental data pooled from the literature.
Lines come from different studies, so protocols differ. ≈ marks a conversion by molar mass, not a printed value.

SMILES | assay | system | conditions | quantity | value
Cn1cncc1[C@@](N)(c1ccc(Cl)cc1)c1ccc2c(c1)c(-c1cccc(Cl)c1)cc(=O)n2C | – | beagle dog, plasma | oral, 10 mg/kg, single dose | bioavailability | 65%
CN1CCN(c2cnc3c(cc(C(=O)NCc4ccc(Cl)cc4)c(=O)n3CC(=O)N3CC(C)(F)C3)n2)C1=O | – | aqueous buffer | 24 h, pH 7.4, 37 °C | thermodynamic solubility | < 1.56 µM
CCCCC(CC)CNC(=N)NC(=N)NCCCCCCNC(=N)NC(=N)NCC(CC)CCCC (centres unmarked) | – | Caco-2 | 5 µM, 2 h | Papp A→B | < 0.07 ×10⁻⁶ cm/s
Cn1cncc1[C@@](N)(c1ccc(Cl)cc1)c1ccc2c(c1)c(-c1cccc(Cl)c1)cc(=O)n2C | – | FaSSIF | pH 6.5, 37 °C | solubility | 14.1 µg/mL (≈ 28.8 µM)
CC(C)C[C@H](NC(=O)[C@@H]1COCCCCCC(=O)NCC(=O)N2CCC[C@H]2C(=O)N1)C(=O)[C@@]1(C)CO1 | – | Caco-2 | 10 µM, 2 h, pH 7.4 | Papp B→A | 7.25 ×10⁻⁶ cm/s
CC[C@@](O)(c1ccc(C(F)(F)F)c(C#N)c1)c1c2ccn(C3CC3)c(=O)c2nn1C | nephelometry | aqueous buffer | 30 min, pH 6.5 | kinetic solubility | 20 to 40 µM (≈ 8.33 to 16.7 µg/mL)
CC(C)NCC(O)COc1cccc2ccccc12 (centres unmarked) | – | Caco-2 | 5 µM, 2 h | Papp A→B | 18.4 ×10⁻⁶ cm/s
CC1(F)CN(C(=O)Cn2c(=O)c(C(=O)NCc3ccc(Cl)cc3)cc3nc(N4CCNC4=O)cnc32)C1 | – | aqueous buffer | 24 h, pH 7.4, 37 °C | thermodynamic solubility | < 1.56 µM
Cn1nc2c(=O)n(C3CC3)nc(C3CC3)c2c1Cc1ccc(C(F)(F)F)c(F)c1 | nephelometry | aqueous buffer | 30 min, pH 6.5 | kinetic solubility | 6.3 to 12.5 µM (≈ 2.56 to 5.08 µg/mL)
CO[C@]1(C(=O)N[C@@H](C)c2ccc(-n3cc(F)cn3)nc2)CC[C@H](c2nc(C)cc(Nc3cc(C)[nH]n3)n2)CC1 | – | – | – | pKa | 6.71
Cn1nc2c(=O)n(C3CC3)ncc2c1[C@](O)(c1ccc(C(F)(F)F)c(Cl)c1)C(F)(F)F | nephelometry | aqueous buffer | 30 min, pH 6.5 | kinetic solubility | 5 to 10 µM (≈ 2.33 to 4.67 µg/mL)
C[C@H]1COC2=C1C(=O)C(=O)c1c2ccc2c1CCCC2(C)C | – | PBS | 24 h, pH 4, 25 °C | thermodynamic solubility | 15.8 µg/mL
CCn1cc(Cl)c2c(Cc3ccc(N4CCCCC4)nc3)n(C)nc2c1=O | nephelometry | aqueous buffer | 30 min, pH 6.5 | kinetic solubility | 40 to 80 µM (≈ 15.4 to 30.9 µg/mL)
Cc1c(C(=O)O)ccc2c3n(nc12)[C@@H]1[C@H](C3)N(CC2CC2)[C@@]2(C(=O)Nc3cc(Cl)ccc32)[C@H]1c1cccc(Cl)c1F | – | male dog, plasma | oral, 2 mg/kg | bioavailability | 109%
